These results are taken from ChEMBL document CHEMBL5357047, “The development of thymol-isatin hybrids as broad-spectrum antibacterial agents with potent anti-MRSA activity” (RSC Med Chem, 2024).

Broadly, the MIC is the smallest concentration in the dilution series that meets the test's criterion for growth inhibition. For orientation: MBC means the smallest concentration meeting the test's criterion for killing. Usually IC50 stands for the concentration that inhibits the measured activity by half. For orientation: inhibition means the change of the read-out against control, counted positive when it falls.

Each structure is given as a SMILES string. Converted amounts (≈) assume the structure as drawn. The source made the active and inactive calls.

The test system of data set [1] is Staphylococcus aureus. Description: Antibacterial activity against Staphylococcus aureus MTCC 740 assessed as inhibition of bacterial growth at 50 uM measured after 48 hrs by agar well diffusion method. Format: functional. The conditions noted are these: read-out: IZ. For orientation: Agar diffusion results depend on both activity and mobility in agar.
Another data set deals with Escherichia coli. Description: Antibacterial activity against clinically isolated Escherichia coli RBRJ005 assessed as inhibition of bacterial growth at 50 uM measured after 48 hrs by agar well diffusion method. Format: functional. The conditions noted are these: read-out: IZ.
For the next data set, the system named is Acinetobacter baumannii. As to the kind of experiment: Antibacterial activity against clinically isolated Acinetobacter baumannii RBRJ027 assessed as inhibition of bacterial growth at 50 uM measured after 48 hrs by agar well diffusion method. Format: functional. The settings on record: read-out: IZ.
The next data set relates to Pseudomonas aeruginosa. As to the kind of experiment: Antibacterial activity against Pseudomonas aeruginosa MTCC 424 assessed as inhibition of bacterial growth at 50 uM measured after 48 hrs by agar well diffusion method. Format: functional. The settings on record: read-out: IZ.
Data set [2] has as its system Staphylococcus epidermidis. Description: Antibacterial activity against Staphylococcus epidermidis MTCC 435 assessed as inhibition of bacterial growth measured after 48 hrs by broth microdilution method. Format: functional. A general note: Broth dilution looks for growth in wells or tubes with falling amounts of substance.
Data set [3] concerns Staphylococcus aureus. Description: Antibacterial activity against clinically isolated Methicillin-resistant Staphylococcus aureus assessed as inhibition of bacterial growth measured after 48 hrs by broth microdilution method. The class given is functional.
Data set [4] relates to Staphylococcus aureus. Description: Bactericidal activity against Staphylococcus aureus MTCC 740 assessed as inhibition of bacterial growth measured after 48 hrs by agar plate method. Format: functional. The essentials:
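MBC: aliquots from microdilution wells without colour change subcultured on drug-free Mueller Hinton agar, 48 h at 37 °C aerobically. MBC is the lowest concentration with no visible growth. Triplicate.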

Data set [5] concerns Staphylococcus aureus. Description: Bactericidal activity against clinically isolated Methicillin-resistant Staphylococcus aureus assessed as inhibition of bacterial growth measured after 48 hrs by agar plate method. Format: functional.
A short description of data set [6]: Cytotoxicity against mouse L929 cells assessed as reduction in cell viability measured after 72 hrs by MTT assay. Format: toxicity, cell-based. The method, boiled down: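 L929 cells (ATCC) grown in DMEM with 10% FBS and penicillin/streptomycin at 37 °C, 5% CO2; seeded at 5 × 10^3 cells per well and exposed to serial dilutions for 72 h, paclitaxel as positive control. MTT (5 mg mL−1), formazan dissolved in DMSO, absorbance at 490 nm; viability relative to control after blank subtraction; IC50 in μM.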
(In general: Formazan colour is commonly taken as a measure of viable cells.)

The subject of data set [7] is Staphylococcus aureus. As to the kind of experiment: Bactericidal activity against Methicillin-resistant Staphylococcus aureus assessed as reduction in colony formation units at 1 to 2XMIC measured after 48 hrs by time-kill assay. Format: functional, organism-based. The method, boiled down: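 Samples taken at 1, 2, 4, 8, 12, 24 and 48 h, diluted in 0.9% saline and plated on Mueller Hinton agar (48 h, 37 °C). CFU counted and log10 CFU mL−1 plotted against time. Triplicate.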

Data set [8] has as its system Staphylococcus aureus. As to the kind of experiment: Anti-biofilm activity against Methicillin-resistant Staphylococcus aureus assessed as reduction in biofilm formation at 1/2XMIC measured after 48 hrs by crystal violet staining based analysis. The class given is functional. The method, boiled down:
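Non-adherent cells washed off with water, stained with 0.5% crystal violet 30 min at 25 °C, dye eluted with 95% ethanol, OD 545 nm. Reported as % reduction versus untreated control. Triplicate.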

Data set [9] relates to Staphylococcus aureus. As to the kind of experiment: Anti-biofilm activity against Methicillin-resistant Staphylococcus aureus assessed as biofilm volume/area at 1XMIC measured after 48 hrs by crystal violet staining based phase contrast microscopy (reference value: 18.37 +/-1.14 um3/um2). Format: functional.
The test system of data set [10] is Staphylococcus aureus. As to the kind of experiment: Anti-biofilm activity against Methicillin-resistant Staphylococcus aureus assessed as mean thickness of biofilm at 2XMIC measured after 48 hrs by crystal violet staining based phase contrast microscopy (reference value: 15.03+/-1.63 um). Format: functional.
Data set [11] has as its system Staphylococcus aureus. As to the kind of experiment: Anti-biofilm activity against Methicillin-resistant Staphylococcus aureus assessed as biofilm substrate coverage at 1XMIC measured after 48 hrs by crystal violet staining based phase contrast microscopy (reference value: 81.43+/-3.57%). Format: functional.
For data set [12], the system named is Staphylococcus aureus. As to the kind of experiment: Anti-biofilm activity against Methicillin-resistant Staphylococcus aureus assessed as biofilm substrate coverage at 2XMIC measured after 48 hrs by crystal violet staining based phase contrast microscopy (reference value: 81.43+/-3.57%). Format: functional.
Data set [13] relates to Staphylococcus aureus. Description: Anti-biofilm activity against Methicillin-resistant Staphylococcus aureus assessed as cell leakage and irregular surface at 1 to 2X MIC measured after 48 hrs by scanning electron microscopy. The class given is functional, organism-based.
For data set [14], the target named is T1, 4,4'-diapophytoene synthase (Staphylococcus aureus) (UniProt A9JQL9).
T1 sequence (whole entry): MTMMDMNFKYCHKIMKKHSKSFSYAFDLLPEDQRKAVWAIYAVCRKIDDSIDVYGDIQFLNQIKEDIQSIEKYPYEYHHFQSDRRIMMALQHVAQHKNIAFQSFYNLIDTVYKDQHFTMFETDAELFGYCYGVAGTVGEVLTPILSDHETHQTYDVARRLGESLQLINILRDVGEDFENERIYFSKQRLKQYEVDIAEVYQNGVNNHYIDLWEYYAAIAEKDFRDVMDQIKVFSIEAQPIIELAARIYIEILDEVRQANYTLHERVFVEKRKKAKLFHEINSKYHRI
As to the kind of experiment: Inhibition of CrtM in Methicillin-resistant Staphylococcus aureus assessed as inhibition of staphyloxanthin production at 1/4 to 1/16XMIC measured after 48 hrs.

For data set [15], the target named is T1, 4,4'-diapophytoene synthase (Staphylococcus aureus). Description: Inhibition of CrtM in Methicillin-resistant Staphylococcus aureus assessed as inhibition of staphyloxanthin production by measuring reduction in 4,4'-diapophytoene level at 1/4XMIC measured after 24 hrs by spectroscopic analysis. The method, boiled down: (§1)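 Cells pelleted, PBS-washed, extracted overnight in methanol at 37 °C. Supernatant absorbance read at 462 nm (staphyloxanthin), 286 nm (4,4′-diapophytoene), 435 nm (4,4′-diaponeurosporene) or 455 nm (4,4′-diaponeurosporenic acid). % inhibition = (control − treated)/control × 100.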

Data set [16] has the same target. As to the kind of experiment: Inhibition of CrtM in Methicillin-resistant Staphylococcus aureus assessed as inhibition of staphyloxanthin production by measuring reduction in 4,4'-diaponeurosporene level at 1/4XMIC measured after 24 hrs by spectroscopic analysis. The method, boiled down: as §1
Data set [17] shares this target. As to the kind of experiment: Inhibition of CrtM in Methicillin-resistant Staphylococcus aureus assessed as inhibition of staphyloxanthin production by measuring reduction in 4,4'-diaponeurosporenic acid level at 1/4XMIC measured after 24 hrs by spectroscopic analysis. The essentials: as §1
Data set [18] shares this target. As to the kind of experiment: Inhibition of CrtM in Methicillin-resistant Staphylococcus aureus assessed as reduction in staphyloxanthin level at 1/4XMIC measured after 24 hrs by spectroscopic analysis. The method, boiled down:
as §1

A short description of data set [19]: Toxicity against Galleria mellonella assessed as metabolic activity of larva at 20 mg/kg measured every 12 hrs for 120 hrs. Format: organism-based. The conditions noted are these: in vivo. The essentials:
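Uninfected Galleria mellonella larvae (0.2–0.4 g, ten per group) given 20 mg kg−1 compound, alongside untreated, PBS and PBS + 2% DMSO vehicle controls; held at 37 °C and checked every 12 h for 120 h. Larvae that turned black and gave no response to stimulus counted dead; percentage survival recorded.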

In data set [20] the test system is Staphylococcus aureus. Description: Antibacterial activity against Methicillin-resistant Staphylococcus aureus infected in Galleria mellonella assessed as larva's survival rate at 5 to 10 mg/kg measured after 24 to 48 hrs. Format: functional. The conditions noted are these: dose 5-10 mg/kg, time 24-48 hrs. The method, boiled down: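 Galleria mellonella larvae (0.2–0.4 g, 10 per group) injected in the last proleg with MRSA at 5 × 10^8 ± 0.2 cells per larva, then given 2.5, 5 or 10 mg kg−1. Controls: untreated, PBS, and PBS + 2% DMSO vehicle. Held at 37 °C and checked every 12 h; larvae that were black and unresponsive counted dead. Bacterial burden by CFU at 0, 24 and 48 h.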

Regarding `Cc1ccc(C(C)C)c(OCc2cn(CCCN3C(=O)C(=O)c4ccccc43)nn2)c1`, the zone of inhibition at 50 µM was determined as 28.6 mm in the data set with Staphylococcus aureus [1], 19.3 mm in the data set on Escherichia coli, 18.3 mm with Acinetobacter baumannii and 22.3 mm in the data set with Pseudomonas aeruginosa. Further, the MIC in data set [2] was 3.9 µM (≈ 1.63 µg/mL); with Staphylococcus aureus [3], 1.9 µM (≈ 0.795 µg/mL). Also, the MBC in the data set on Staphylococcus aureus [4] and in the data set with Staphylococcus aureus [5] was 3.9 µM (≈ 1.63 µg/mL) in each case. In data set [6], the IC50 at 72 h amounted to 125 µM. In addition, the outcome with Staphylococcus aureus [7] and in the data set on Staphylococcus aureus [13] was Active. Further, the “inhibition (INH)” value in the data set on Staphylococcus aureus [8] was determined as 78.43%. In addition, the Activity in the data set with Staphylococcus aureus [9] is given as 1.57 um3/um2; with Staphylococcus aureus [10], 0.16 um; with Staphylococcus aureus [11], 5.11%; with Staphylococcus aureus [12], 1.83%; in data set [19] it was “Non-Toxic”; in the data set with Staphylococcus aureus [20] it was 90%. The inhibition result is “Dose-Dependent Effect” in [14]; 86% in [15]; 85% in data set [16]; 86% in data set [17]; 86% in data set [18].
